Measured values taken from ChEMBL document CHEMBL1125477, “Highly potent and selective heptapeptide antagonists of the neurokinin NK-2 receptor” (J Med Chem, 1992).

What was measured:
[1] = molecular target: Substance-P receptor (Cavia porcellus) (UniProt P30547); assay: Compound was evaluated for antagonism of contractile response of guinea pig ileum longitudinal smooth muscle (GPI) at tachykinin receptor 1; assay type: functional, tissue-based
Outline: (§1)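 Isolated longitudinal smooth muscle of ileum from male Dunkin-Hartley guinea-pigs (300–600 g), killed by concussion and exsanguination. Contraction to SP methyl ester (NK-1 agonist). At least two control agonist curves, then one antagonist concentration per preparation. Concentration-ratio read graphically at half-maximal response. pK_B = log(CR−1) − log[antagonist]. Mean ± SE over four to eight tissues.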

[2] = molecular target: T1, Substance-K receptor (Rattus norvegicus) (UniProt P16610); assay: Compound was evaluated for antagonism of contractile response of rat colon muscularis mucosae (RC) at tachykinin receptor 2; assay type: functional, tissue-based; conditions: Muscularis mucosa
T1 sequence (whole entry): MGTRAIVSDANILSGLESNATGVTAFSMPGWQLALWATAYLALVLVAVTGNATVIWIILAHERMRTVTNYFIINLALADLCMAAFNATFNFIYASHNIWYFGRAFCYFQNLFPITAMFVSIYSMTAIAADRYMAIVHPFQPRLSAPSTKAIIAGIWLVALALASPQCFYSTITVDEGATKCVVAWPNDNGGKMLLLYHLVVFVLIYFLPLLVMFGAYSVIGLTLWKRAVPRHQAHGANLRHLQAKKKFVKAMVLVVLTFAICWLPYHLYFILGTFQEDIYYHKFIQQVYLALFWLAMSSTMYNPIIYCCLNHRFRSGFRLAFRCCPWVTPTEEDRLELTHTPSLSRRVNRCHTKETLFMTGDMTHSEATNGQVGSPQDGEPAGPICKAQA
Outline: (§2)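 Colon muscularis mucosae from male AHA rats (250–500 g), killed by concussion and exsanguination. Contraction to neurokinin A (NK-2). At least two control agonist curves, then a single antagonist concentration per tissue. Equiactive agonist concentration-ratio taken at half-maximal response. pK_B = log(CR−1) − log[antagonist]. Mean ± SE over four to eight preparations.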

[3] = molecular target: T2, Neuromedin-K receptor (Rattus norvegicus) (UniProt P16177); assay: Compound was evaluated for antagonism of contractile response of rat portal vein at tachykinin receptor 3; assay type: functional
T2 sequence (whole entry): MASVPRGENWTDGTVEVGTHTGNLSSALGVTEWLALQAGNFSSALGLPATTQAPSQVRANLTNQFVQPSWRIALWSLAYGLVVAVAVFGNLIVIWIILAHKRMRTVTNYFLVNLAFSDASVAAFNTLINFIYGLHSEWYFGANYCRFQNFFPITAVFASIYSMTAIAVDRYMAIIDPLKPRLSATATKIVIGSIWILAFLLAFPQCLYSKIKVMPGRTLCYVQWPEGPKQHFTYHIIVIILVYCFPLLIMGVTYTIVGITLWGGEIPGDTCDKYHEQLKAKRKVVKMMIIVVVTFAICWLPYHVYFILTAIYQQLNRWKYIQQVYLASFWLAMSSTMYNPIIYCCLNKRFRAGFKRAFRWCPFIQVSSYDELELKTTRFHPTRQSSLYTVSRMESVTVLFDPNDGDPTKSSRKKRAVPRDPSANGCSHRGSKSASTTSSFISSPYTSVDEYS
Outline: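 Everted portal vein from male AHA rats (250–500 g). Contraction to senktide (NK-3). Agonist curves were repeated at least twice before exposure to one antagonist concentration per preparation. Concentration-ratio estimated graphically at the half-maximal level. pK_B = log(CR−1) − log(molar antagonist). Mean ± SE of four to eight tissues.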

[4] = molecular target: Substance-P receptor (Cavia porcellus) (UniProt P30547); assay: Compound was evaluated for antagonism of contractile response of guinea pig ileum longitudinal smooth muscle (GPI) at Tachykinin receptor 1; assay type: functional, tissue-based; outline: as §1
[5] = molecular target: T1, Substance-K receptor (Rattus norvegicus); assay: Compound was evaluated for antagonism of contractile response of rat colon muscularis mucosae (RC) at Tachykinin receptor 2; assay type: functional, tissue-based; conditions: Muscularis mucosa; outline: as §2

Substance-P receptor (Cavia porcellus), sequence (P30547 whole entry): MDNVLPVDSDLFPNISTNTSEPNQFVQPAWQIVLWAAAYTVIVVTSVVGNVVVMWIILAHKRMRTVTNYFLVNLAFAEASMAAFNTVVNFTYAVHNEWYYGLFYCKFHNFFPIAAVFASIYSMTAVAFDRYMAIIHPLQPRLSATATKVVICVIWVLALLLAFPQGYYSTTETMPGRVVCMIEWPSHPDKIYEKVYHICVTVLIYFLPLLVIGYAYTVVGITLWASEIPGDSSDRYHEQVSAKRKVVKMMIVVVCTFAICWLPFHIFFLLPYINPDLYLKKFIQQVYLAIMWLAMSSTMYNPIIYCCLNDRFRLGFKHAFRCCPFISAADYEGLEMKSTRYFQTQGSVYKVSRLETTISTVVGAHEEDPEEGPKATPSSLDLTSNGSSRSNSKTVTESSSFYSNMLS

Compound | pKB [1] | pKB [2] | pKB [3] | pKB [4] | pKB [5]
CCCC[C@H](NC(=O)[C@@H]1CCCN1C(=O)[C@H]1CCCN1C(=O)[C@H](Cc1ccccc1)NC(=O)[C@@H](Cc1c[nH]c2ccccc12)NC(=O)[C@H](C)NC(=O)[C@H](CCCN=C(N)N)NC(=O)OC(C)(C)C)C(N)=O | 5.8 | 8.2 | < 4.6 |  | 
CCCC[C@H](NC(=O)[C@@H]1CCCN1C(=O)[C@H]1CCCN1C(=O)[C@H](Cc1ccccc1)NC(=O)[C@@H](C)NC(=O)[C@H](C)NC(=O)[C@H](CCCN=C(N)N)NC(=O)OC(C)(C)C)C(N)=O | 4.8 | 5.6 |  |  | 
CCCC[C@H](NC(=O)[C@@H]1CCCN1C(=O)[C@H]1CCCN1C(=O)[C@H](Cc1ccccc1)NC(=O)[C@@H](Cc1c[nH]c2ccccc12)NC(=O)[C@H](C)NC(=O)[C@H](CCC(=O)O)NC(=O)OC(C)(C)C)C(N)=O |  |  |  | < 4.5 | 6.5
CCCC[C@H](NC(=O)[C@H](CC(C)C)NC(=O)[C@@H](Cc1c[nH]c2ccccc12)NC(=O)[C@H](Cc1ccccc1)NC(=O)[C@@H](Cc1c[nH]c2ccccc12)NC(=O)[C@H](CCC(N)=O)NC(=O)[C@H](CCCN=C(N)N)NC(=O)OC(C)(C)C)C(N)=O | 7.1 | 6.5 |  |  | 
CCCC[C@H](NC(=O)[C@@H]1CCCN1C(=O)[C@H]1CCCN1C(=O)[C@H](Cc1ccccc1)NC(=O)[C@@H](Cc1c[nH]c2ccccc12)NC(=O)[C@H](C)NC(=O)[C@H](CCC/N=C(\N)N[N+](=O)[O-])NC(=O)OC(C)(C)C)C(N)=O | 5.5 | 8.2 | 5.2 |  | 
CCCC[C@H](NC(=O)[C@@H]1CCCN1C(=O)CNC(=O)[C@H](Cc1ccccc1)NC(=O)[C@@H](Cc1c[nH]c2ccccc12)NC(=O)[C@H](C)NC(=O)[C@@H](N)CCCN=C(N)N)C(N)=O | 4.8 | < 4.6 | < 4.6 |  | 
CCCC[C@H](NC(=O)[C@@H]1CCCN1C(=O)[C@H]1CCCN1C(=O)[C@H](Cc1ccccc1)NC(=O)[C@@H](Cc1c[nH]c2ccccc12)NC(=O)[C@H](C)NC(=O)[C@H](N)CCC(=O)OCc1ccccc1)C(N)=O |  |  |  | < 5.5 | 7.2
CCCC[C@H](NC(=O)[C@@H]1CCCN1C(=O)[C@H]1CCCN1C(=O)[C@H](Cc1ccccc1)NC(=O)[C@@H](Cc1c[nH]c2ccccc12)NC(=O)[C@H](C)NC(=O)[C@H](CCCN=C(N)N)NC(=O)OCc1ccccc1)C(N)=O | 6.7 | 7.5 |  |  | 
CCCC[C@H](NC(=O)[C@@H]1CCCN1C(=O)[C@H]1CCCN1C(=O)[C@H](Cc1ccccc1)NC(=O)[C@@H](Cc1c[nH]c2ccccc12)NC(=O)[C@H](C)NC(=O)[C@H](CCCCN)NC(=O)OC(C)(C)C)C(N)=O |  |  |  | 4.8 | 7.1
CCCC[C@H](NC(=O)[C@@H]1CCCN1C(=O)[C@H]1CCCN1C(=O)[C@H](Cc1ccccc1)NC(=O)[C@H](Cc1c[nH]c2ccccc12)NC(=O)[C@H](C)NC(=O)[C@H](CCCN=C(N)N)NC(=O)OC(C)(C)C)C(N)=O | < 5 | 6.4 |  |  | 
CCCC[C@H](NC(=O)[C@@H]1CCCN1C(=O)[C@H]1CCCN1C(=O)[C@H](Cc1ccccc1)NC(=O)[C@H](Cc1ccccc1)NC(=O)[C@H](C)NC(=O)[C@@H](N)CCCN=C(N)N)C(N)=O | < 4.6 | < 4.6 | < 4.6 |  | 
CCCC[C@H](NC(=O)[C@@H]1CCCN1C(=O)[C@H]1CCCN1C(=O)[C@H](Cc1ccccc1)NC(=O)[C@@H](Cc1c[nH]c2ccccc12)NC(=O)[C@H](C)NC(=O)[C@H](CCCN=C(N)N)NC(C)=O)C(N)=O | 4.6 | 5.6 |  |  | 
CCCC[C@H](NC(=O)[C@@H]1CCCN1C(=O)[C@H]1CCCN1C(=O)[C@H](Cc1ccccc1)NC(=O)[C@@H](Cc1c[nH]c2ccccc12)NC(=O)[C@H](C)NC(=O)[C@H](CCC(=O)OCc1ccccc1)NC(=O)OC(C)(C)C)C(N)=O | 6.6 | 7.4 |  |  | 
CCCC[C@H](NC(=O)[C@H](CC(C)C)NC(=O)[C@@H](Cc1c[nH]c2ccccc12)NC(=O)[C@H](Cc1ccccc1)NC(=O)[C@@H](Cc1c[nH]c2ccccc12)NC(=O)[C@H](C)NC(=O)[C@@H](N)CCCN=C(N)N)C(N)=O | 6 | 6.2 | < 4.6 |  | 
C[C@H](NC(=O)[C@H](CCCN=C(N)N)NC(=O)OC(C)(C)C)C(=O)N[C@H](Cc1c[nH]c2ccccc12)C(=O)N[C@@H](Cc1ccccc1)C(=O)N1CCC[C@@H]1C(=O)N1CCC[C@H]1C(=O)NCC(N)=O | 5.3 | 7 |  |  | 

Other lines, results leading:

pKB [1] | pKB [2] | pKB [3] | pKB [4] | pKB [5] | Compound
< 4.5 | 6.2 |  |  |  | CSCC[C@H](NC(=O)[C@@H]1CCCN1C(=O)[C@H]1CCCN1C(=O)[C@H](Cc1ccccc1)NC(=O)[C@@H](Cc1c[nH]c2ccccc12)NC(=O)[C@H](C)NC(=O)[C@H](CCCN=C(N)N)NC(=O)OC(C)(C)C)C(N)=O
6.4 | 5.7 |  |  |  | CCCC[C@H](NC(=O)[C@H](CC(C)C)NC(=O)[C@@H](Cc1c[nH]c2ccccc12)NC(=O)[C@H](Cc1ccccc1)NC(=O)[C@@H](Cc1c[nH]c2ccccc12)NC(=O)[C@H](CCC(N)=O)NC(=O)[C@@H](N)CCCN=C(N)N)C(N)=O
4.5 | 5.2 |  |  |  | CCCC[C@H](NC(=O)[C@@H]1CCCN1C(=O)[C@H]1CCCN1C(=O)[C@H](Cc1ccccc1)NC(=O)[C@H]1CCCN1C(=O)[C@H](C)NC(=O)[C@H](CCCN=C(N)N)NC(=O)OC(C)(C)C)C(N)=O
6 | 7.1 |  |  |  | CCCC[C@H](NC(=O)[C@@H]1CCCN1C(=O)[C@H]1CCCN1C(=O)[C@H](Cc1ccccc1)NC(=O)[C@@H](Cc1c[nH]c2ccccc12)NC(=O)[C@H](C)NC(=O)[C@@H](CCC(=O)OCc1ccccc1)NC(=O)OC(C)(C)C)C(N)=O
5.7 | 5.2 |  |  |  | CCCC[C@H](NC(=O)[C@@H]1CCCN1C(=O)[C@H]1CCCN1C(=O)[C@H](Cc1ccccc1)NC(=O)[C@@H](Cc1c[nH]c2ccccc12)NC(=O)[C@H](C)NC(=O)[C@@H](CCCN=C(N)N)NC(=O)OC(C)(C)C)C(N)=O
 | 6.4 |  |  |  | CCCC[C@H](NC(=O)[C@@H]1CCCN1C(=O)[C@H]1CCCN1C(=O)[C@H](Cc1ccccc1)NC(=O)[C@@H](Cc1ccccc1)NC(=O)[C@H](C)NC(=O)[C@H](CCCN=C(N)N)NC(=O)OC(C)(C)C)C(N)=O
6.9 | 6.5 |  |  |  | CCCC[C@H](NC(=O)[C@H](CC(C)C)NC(=O)[C@@H](Cc1c[nH]c2ccccc12)NC(=O)[C@H](Cc1ccccc1)NC(=O)[C@@H](Cc1c[nH]c2ccccc12)NC(=O)[C@H](C)NC(=O)[C@H](CCCN=C(N)N)NC(=O)OC(C)(C)C)C(N)=O
5.8 | 7.6 |  |  |  | CCCCCNC(=O)[C@@H]1CCCN1C(=O)[C@H]1CCCN1C(=O)[C@H](Cc1ccccc1)NC(=O)[C@@H](Cc1c[nH]c2ccccc12)NC(=O)[C@H](C)NC(=O)[C@H](CCCN=C(N)N)NC(=O)OC(C)(C)C
< 4.6 | 5.7 | 4.9 |  |  | CSCC[C@@H](NC(=O)[C@H](CC(C)C)NC(=O)[C@H]1CCCN1C(=O)[C@H](Cc1ccccc1)NC(=O)[C@@H](Cc1c[nH]c2ccccc12)NC(=O)[C@H](C)NC(=O)[C@@H](N)CCCN=C(N)N)C(N)=O
 |  |  | 4.7 | 5.9 | CCCC[C@H](NC(=O)[C@@H]1CCCN1C(=O)[C@H]1N(C(=O)[C@H](Cc2ccccc2)NC(=O)[C@@H](Cc2c[nH]c3ccccc23)NC(=O)[C@H](C)NC(=O)[C@@H](N)CCCN=C(N)N)CSC1(C)C)C(N)=O
 |  |  |  | 7.6 | CCCC[C@H](NC(=O)C1CCCN1C(=O)[C@H]1CCCN1C(=O)[C@H](Cc1ccccc1)NC(=O)[C@@H](Cc1c[nH]c2ccccc12)NC(=O)CCCCNC(=O)OC(C)(C)C)C(N)=O (stereo partly specified)
4.7 | 5.9 | < 4.6 |  |  | CCCC[C@H](NC(=O)[C@@H]1CCCN1C(=O)[C@H]1CCCN1C(=O)[C@H](Cc1ccccc1)NC(=O)[C@@H](Cc1c[nH]c2ccccc12)NC(=O)[C@H](C)NC(=O)[C@@H](N)CCCN=C(N)N)C(N)=O
5.1 | 7.5 |  |  |  | CNC(=O)[C@@H]1CCCN1C(=O)[C@H]1CCCN1C(=O)[C@H](Cc1ccccc1)NC(=O)[C@@H](Cc1c[nH]c2ccccc12)NC(=O)[C@H](C)NC(=O)[C@H](CCCN=C(N)N)NC(=O)OC(C)(C)C
